What was measured:
Format in all cases: functional
Rattus norvegicus [1] = assay: Effect on 24-h cumulative iron excretion in the urine of non-iron-overloaded bileduct-cannulated rats at a concentration of 450 umol/kg after subcutaneous administration
In short: (§1)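 Drugs given subcutaneously in Cremophor RH-40/water (40:60) to non-iron-overloaded, bile duct-cannulated rats. Rats were fasted 24 h before dosing, and the fast continued through the experiment. Bile and urine iron were collected over 24 h and reported as induced iron (mg/kg rat) with fractions in bile and urine. Efficiency is the percentage of the theoretical total (8.37 mg/kg). n = 2–6 per group.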

Rattus norvegicus [2] = assay: Effect on 24-hcumulative iron excretion in the urine of non-iron-overloaded bileduct-cannulated rats at a concentration of 450 umol/kg after subcutaneous administration; in short: as §1
Rattus norvegicus [3] = assay: Effect on 24-h cumulative iron excretion in the urine of non-iron-overloaded bileduct-cannulated rats at a concentration of 150 umol/kg after subcutaneous administration; in short: as §1
Rattus norvegicus [4] = assay: Effect on 24-hcumulative iron excretion in the urine of non-iron-overloaded bileduct-cannulated rats at a concentration of 150 umol/kg after subcutaneous administration; in short: as §1
Rattus norvegicus [5] = assay: Effect on 24-h cumulative iron excretion in the bile of non-iron-overloaded bileduct-cannulated rats at a concentration of 150 umol/kg after subcutaneous administration
In short: as §1, with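 “urine.” for “urine. Efficiency is the percentage of the theoretical total (8.37 mg/kg). n = 2–6 per group.”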

Compound | Iron excretion (Rattus norvegicus [1]) [%] | Iron excretion (Rattus norvegicus [2]) [mg/kg] | Iron excretion (Rattus norvegicus [3]) [%] | Iron excretion (Rattus norvegicus [4]) [mg/kg] | Iron excretion (Rattus norvegicus [5]) [%]
NCCCCCN(O)C(=O)CCC(=O)O | 0 | -0.003 | – | – | –
CC(=O)N(O)CCCCCN | 0 | -0.001 | – | – | –
CCCCCCCCCC(=O)N(O)CCCCC(=O)N(O)CCCCC(=O)N(O)CCCCCN.Cl | – | – | 9.2 | 0.017 | –
CC(=O)N(O)CCCCCCCC(=O)N(O)CCCCCCCC(=O)N(O)CCCCCN.Cl | – | – | 0 | 0 | –
CC(=O)N(O)CCCCC(=O)N(O)CCCCC(=O)N(O)CCCCCN.Cl | – | – | 9.4 | 0.021 | –
CC(=O)N(O)CCCCCNC(=O)CCC(=O)N(O)CCCCCNC(=O)CCC(=O)N(O)CCCCCN [DEFEROXAMINE] | – | – | 25.4 | 0.059 | 74.6
